Cneo AK release: Cryptococcus neoformans cell lysis inducers, primary screen, AK release luminescence, single concentration. C. neoformans lysis, adenylate kinase release luminescence, 4 h; normalised: neutral wells 0, clomiphene wells 100. lysis activity, % at 15 µM. actives 0.2% (n = 360,000);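 active = mean lysis activity across replicates of at least 80%, whatever share of replicates individually reach that level; inactive = mean lysis activity below 80%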
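Assay system: log-phase C. neoformans yeast / Quantity: yeast cell density of 5 × 10^6 cells/mL / Medium: fresh YPD growth medium / Compound: single dose / Timing: static 4 h at 37 °C with compound, 1 h detection / Measured by: adenylate kinase release luminescence / Read-out: lysis from increased AK signal / Benchmarks: Clomiphene as positive lysis control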
Efflux pump inh: inhibitors of Candida efflux pumps in yeast, primary screen, S. cerevisiae, Nile Red, multiplex; AID 485275, 2010; S. cerevisiae Candida pump triplex; inhibition, % at 10 µM; actives 0.44% (n = 330,000);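 active = plate passing quality check with inhibition over a set limit, or well fluorescence over plate mean plus 4 SD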;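 note: Nile Red retained in pooled yeast measured as flow cytometry median fluorescence; 0% = buffer negative control and 100% = Enniatin B positive control; higher means more Nile Red kept so more efflux inhibition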
Statin myotox sup: suppressors of statin myotoxicity in C2C12 myotubes, primary screen, cell-based, single point, plate reader; AID 602340, 2012; rescue of ATP level, % at 7.49 µM; actives 0.78% (n = 330,000); C2C12 myotubes + simvastatin, ATP luminescence, 48 h; scaled: DMSO 0, geranylgeraniol control 100;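 active = mean ATP rescue above about 67%, or every replicate alone reaching that limit, limit read from the data, passing the limit was not always enough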;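 note: myotubes were challenged with 10 µM simvastatin during compound exposure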
Mot1-301 SUMO: yeast Mot1-301 growth rescue at high temperature, primary screen, SUMOylation pathway inhibitor project, S. cerevisiae, ATP luminescence, 38.5C | growth rescue, % at 18.8 µM | actives 1% (n = 320,000) | S. cerevisiae Mot1-301 growth rescue; percent above DMSO median, 100 means doubled | AID 2716, 2010;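 active = every valid replicate shows activation above 250% relative to neutral control wells; inactive = the rest, any valid replicate at or below 250%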;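 note: OY570 slx delta 5 strain wells were the positive control but not used for scaling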
The depositor's hits bear a star; nt = no result shown; + = active, no number; ! = a repeat was not active. Compounds with a hit are over-represented: about 1.8% of the library has one in this group of screens.

SMILES	Cneo AK release	Efflux pump inh	Statin myotox sup	Mot1-301 SUMO
C[C@@H]1CN([C@H](C)CO)C(=O)Cc2cc(NS(C)(=O)=O)ccc2O[C@@H]1CN(C)Cc1ccc(Cl)c(Cl)c1	-1	nt	108*	nt
Cc1ccc(S(=O)(=O)NCC(=O)OCc2ccccc2Br)cc1	nt	0	-3	-19
C[C@@H]1CN([C@H](C)CO)C(=O)Cc2cc(NC(=O)Nc3cccc4ccccc34)ccc2O[C@@H]1CN(C)CC1CCCCC1	7	nt	-5	nt
O=C(Nc1ncnc2sc3c(c12)CCCC3)c1ccncc1	14	0	9	6
COc1cc(NC(=O)CN(C)S(=O)(=O)c2ccc3c(c2)CC(C)N3C(C)=O)cc(OC)c1OC (stereo not given)	2	0	109*	6
O=C(Nc1ccc(Cl)cc1)c1ccc2c(c1)OCO2	-9	0	nt	8
O=C(O)c1ccccc1CSc1nc2ccccc2o1	0	0	nt	320*
Cc1cc(C(=O)N2CCN(C/C=C/c3ccccc3)CC2)no1	-2	0	5	1
CCOC(=O)c1cnc(SC)nc1Oc1cccc(NS(=O)(=O)c2ccc(Cl)cc2)c1	-10	0	nt	-1
O=C(/C=C/c1cccc([N+](=O)[O-])c1)N(c1ccccn1)c1ccccn1	nt	0	nt	+
COC(=O)C1=C(C)N=C2SC(C)C(=O)N2C1c1cccs1 (stereo not given)	-1	0	121*	-13
N#CC1=C(N)Oc2cc(N)ccc2C1c1cccc(Br)c1 (stereo not given)	0	0	-38	-6
CCC(=O)N1CCc2cc(S(=O)(=O)CCC(=O)NCCc3ccc(OC)c(OC)c3)ccc21	0	0	107*	-20
C[C@H](CO)N1C[C@H](C)[C@H](CN(C)C(=O)NC2CCCCC2)OCCCC[C@H](C)Oc2ccc(NC(=O)C3CCCCC3)cc2C1=O	104*	nt	7	nt
CC(CN1CCN(C)CC1)OC(=O)c1ccccc1Cl (stereo not given)	0	0	-9	346*
CC(C)(C)c1ccc(/C=C(\c2nc3ccccc3[nH]2)S(=O)(=O)c2ccccc2)cc1	-2	0	41	-11
Oc1ccccc1-c1cc(-c2ccccc2)n[nH]1	1	0	0	338*
C/C=C/c1ccc2c(c1)O[C@H](CN(C)C(=O)C1CCC1)[C@@H](C)CN([C@@H](C)CO)S2(=O)=O	nt	nt	-10	nt
C[C@@H]1CN([C@@H](C)CO)C(=O)Cc2cc(NC(=O)Nc3ccccc3)ccc2O[C@H]1CN(C)C(=O)Nc1ccc2c(c1)OCO2	-10	nt	15	nt
O=C(CSc1nnnn1-c1cccc2c1CCCC2)N1CCCC1	-1	0	15	1
CC(=O)Nc1ccc(S(=O)(=O)Oc2ccc(N3C(=O)C4CCCCC4C3=O)cc2)cc1 (stereo not given)	1	0	124*	-4
COc1ccccc1-n1c(CNc2ccc(F)cc2)nnc1SCC(=O)Nc1cc(C)on1	3	0	-10	-14
CC(C(=O)NCc1ccccc1)N1C(=O)CN(C)C(=O)c2ccccc21 (stereo not given)	1	0	89*	nt
COc1cccc(S(=O)(=O)NCc2ccc(C(=O)NCC3CCCO3)cc2)c1 (stereo not given)	-1	0	34	15
CCCNC(=O)COC(=O)c1ccc(OCC(=O)Nc2ccccc2OC)c(OC)c1	1	0	-1	15
SMILES	Cneo AK release	Efflux pump inh	Statin myotox sup	Mot1-301 SUMO
Cc1noc(C)c1NC(=O)N(C)C[C@H]1OCCCC[C@@H](C)Oc2ccc(NC(=O)Nc3ccc4c(c3)OCO4)cc2C(=O)N([C@@H](C)CO)C[C@H]1C	-3	nt	-3	nt
CCCOc1ccc(C2=CSC3=NCCN23)cc1	0	0	24	-3
CCCNC(=O)N1CCC(C(=O)c2ccc(Cl)cc2)CC1	-2	0	-1	170
CC(=O)Nc1ccc(OCCOc2ccccc2C(C)=O)cc1	-5	0	-2	17
CN(O)/C=c1/ccc2c(n1)C(=O)C=CC=2	-3	0	93*	-23
Cc1c(C(=O)OCC(=O)NCCN2C(=O)CSC2=O)cccc1[N+](=O)[O-]	0	0	3	-3
COCCNC(=S)N/N=C(\C)c1ccc(OC(F)F)cc1	nt	0	-29	5
Cc1nc2ccc(S(=O)(=O)NCC(=O)N3CCCC(C)C3)cc2s1 (stereo not given)	-3	0	106*	-6
COc1ccccc1NC(=O)CN1C(=O)CCS(=O)(=O)c2ccccc21	2	0	125*	6
C[C@@H]1CN([C@H](C)CO)C(=O)Cc2cc(NS(=O)(=O)c3cn(C)cn3)ccc2O[C@@H]1CN(C)S(=O)(=O)c1cn(C)cn1	-7	nt	-16	nt
CCN(CC)C(=O)Nc1ccc(C(=O)OC)cc1	1	0	-9	0
O=C(Nc1ccc(Br)cc1)C1CCCN1S(=O)(=O)c1cccs1 (stereo not given)	0	1	139*	-5
Cc1ccc(O)c(CNc2ccccn2)c1	-1	0	112*	-4
O=C(NCc1ccco1)c1ccc(N2CCCCC2)c([N+](=O)[O-])c1	3	-12	nt	812*
CC1CCN(C(=O)c2cc(F)c(F)cc2Cl)CC1	-2	0	135*	6
C[C@@H]1CN([C@H](C)CO)C(=O)Cc2cc(NC(=O)CCCCCC(=O)Nc3ccccc3N)ccc2O[C@@H]1CN(C)Cc1ccc(Cl)c(Cl)c1	0	nt	85*	nt
O=C1NC(=O)C(c2ccccc2)(c2ccccc2)N1	0	0	-1	332*!
C[C@@H]1CN([C@H](C)CO)C(=O)c2cccc(NS(=O)(=O)c3ccc(F)cc3)c2O[C@H]1CN(C)C(=O)Nc1cccc2ccccc12	-2	nt	39	nt
C[C@@H]1CCCCO[C@@H](CN(C)CC2CCCCC2)[C@H](C)CN([C@@H](C)CO)C(=O)c2cc(NS(=O)(=O)c3cn(C)cn3)ccc2O1	-1	nt	20	nt
C=CCn1c(COc2ccccc2)nnc1SCC(=O)O	1	0	-2	11
c1ccc(CNc2ncnc3nc[nH]c23)nc1	-3	0	-4	-9
COc1ccc(C2=NN(C(=O)c3ccccc3)C(c3ccccc3)C2)c(O)c1 (stereo not given)	0	0	-17	211
O=c1c(-c2nnc(SCc3ccc(Cl)cc3Cl)o2)cccn1Cc1ccccc1	0	0	16	-13

Screening data (PubChem BioAssay)
